Published values of several laboratories.
Protocols differ between the studies behind these lines.
CDK14: Cyclin-dependent kinase 14 (CDK14, Homo sapiens, UniProt O94921)
CDK14 with cyclin Y: Cyclin-dependent kinase 14, with cyclin Y (CDK14, Homo sapiens, UniProt O94921)

Compound	target	read-out	action	method	tested at	endpoint	value
Cc1ccc(NC(=O)c2ccnc(C(F)(F)F)c2)cc1-c1cc(OCCO)nc(N2CCOCC2)c1	CDK14	binding		competition with immobilised ligand	1 µM	remaining binding	100%
CC(C)S(=O)(=O)c1ccc2nccc(Nc3ccc4sc(C5CCCC5)nc4c3)c2c1	CDK14 with cyclin Y	enzyme activity	inhibitor		1 µM	activity vs control	110%
CCCCC(=O)Nc1ccc(-c2ccc3ncn(CCC)c(=O)c3c2)cn1	CDK14	binding		competition with immobilised ligand	0.5 µM	remaining binding	100%
CC#CC(=O)N1CCC[C@H]1c1nc(-c2ccc(C(=O)Nc3ccccn3)cc2)c2c(N)nccn12	CDK14	enzyme activity	inhibitor		1 µM	inhibition	4%
COc1ccc2oc(-c3ccc4nc(N)oc4c3)c/c(=N\c3ccccc3NC(=O)CCN)c2c1	CDK14 with cyclin Y	binding			1 µM	remaining binding	100%
C1=C/COCc2cc(ccc2OCCN2CCCC2)Nc2nccc(n2)-c2cccc(c2)COC/1	CDK14	cell-free assay			0.1 µM	remaining signal	87%
CO[C@@H]1[C@H](N(C)C(=O)c2ccccc2)C[C@H]2O[C@]1(C)n1c3ccccc3c3c4c(c5c6ccccc6n2c5c31)C(=O)NC4	CDK14	enzyme activity	inhibitor		1 µM	inhibition	0%
CN1CCN(C(=O)c2ccc(NC(=O)Nc3ccc(N(C)c4ccnc(Nc5ccc(CS(C)(=O)=O)cc5)n4)cc3)cc2)CC1	CDK14	binding		competition with immobilised ligand	1 µM	remaining binding	81%
